Results taken from ChEMBL document CHEMBL4145673, “Glucopyranosylbianthrones from the Algerian Asphodelus tenuifolius: Structural Insights and Biological Evaluation on Melanoma Cancer Cells” (J Nat Prod, 2018).
The source made the active and inactive calls. No cut-off for these calls is given here.

Experiments:
A-375 [1] = assay: Cell cycle arrest in human A375 cells measured after 48 hrs by propidium iodide staining based flow cytometry; type: functional
In short: (§1)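 A375 cells exposed 48 h (text gives 20, 30, 40 μM; methods give 10, 20, 40 μM), harvested, washed in cold PBS, stained 30 min at 4 °C in hypotonic PI buffer (0.1% sodium citrate, 0.1% Triton X-100, 25 μg/mL PI, 10 μg/mL RNase A). Flow cytometry for G0/G1, S, G2/M distribution and hypodiploid nuclei; means ± SD, triplicate determinations; two-way ANOVA with Bonferroni.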

A-375 [2] = assay: Cell cycle arrest in human A375 cells assessed as decrease in accumulation at G1-phase at 20 to 40 uM measured after 48 hrs by propidium iodide staining based flow cytometry; type: functional; in short: as §1
A-375 [3] = assay: Cell cycle arrest in human A375 cells assessed as increase in accumulation at S-phase at 20 to 40 uM measured after 48 hrs by propidium iodide staining based flow cytometry; type: functional; in short: as §1
A-375 [4] = assay: Antiproliferative activity against human A375 cells measured after 48 hrs by MTT assay; type: functional, cell-based
In short: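 A375 melanoma cells grown in DMEM with 10% FBS, 2 mM L-glutamine, penicillin/streptomycin at 37 °C, 5% CO2, subcultured every 2 days; seeded 1 × 10^4/well in triplicate, exposed 48 h to 5−50 μM (DMSO stock diluted into medium; vehicle control 0.1% v/v DMSO). MTT conversion read-out; IC50 from viability dose−response curves versus DMSO-treated control.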

A-375 [5] = assay: Induction of apoptosis in human A375 cells assessed as increase in hypodiploid nuclei at 20 to 40 uM measured after 48 hrs by propidium iodide staining based flow cytometry relative to control; type: functional; in short: as §1
A-375 [6] = assay: Cell cycle arrest in human A375 cells assessed as increase in accumulation at G2/M-phase at 20 to 40 uM measured after 48 hrs by propidium iodide staining based flow cytometry; type: functional; in short: as §1
A-375 [7] = assay: Cell cycle arrest in human A375 cells assessed as decrease in accumulation at S-phase at 20 to 40 uM measured after 48 hrs by propidium iodide staining based flow cytometry; type: functional; in short: as §1

Cc1cc(O)c2c(c1)[C@](O)(C1O[C@H](CO)[C@@H](O)[C@H](O)[C@H]1O)c1ccc(-c3c(C)cc(O)c4c3C(=O)c3cccc(O)c3C4=O)c(O)c1C2=O (single isomer, unassigned; atropisomer M) [listing 1 of 2 here]
Activity (A-375 [1]): Dose-dependent effect
Activity (A-375 [2]): Active
Activity (A-375 [3]): Active
Activity (A-375 [4]): Dose-dependent effect

Cc1cc(O)c2c(c1)[C@](O)(C1O[C@H](CO)[C@@H](O)[C@H](O)[C@H]1O)c1ccc(-c3c(C)cc(O)c4c3C(=O)c3cccc(O)c3C4=O)c(O)c1C2=O (single isomer, unassigned; atropisomer M) [listing 2 of 2 here]
IC50 (A-375 [4]; Homo sapiens, A-375, 48 h): 20.6 µM
Activity (A-375 [5]): 13.2%

Cc1cc(O)c2c(c1)[C@](O)(C1O[C@H](CO)[C@@H](O)[C@H](O)[C@H]1O)c1ccc(-c3c(C)cc(O)c4c3C(=O)c3cccc(O)c3C4=O)c(O)c1C2=O (atropisomer P) [listing 1 of 2 here]
Activity (A-375 [1]): Dose-dependent effect
Activity (A-375 [6]): Active
Activity (A-375 [2]): Active
Activity (A-375 [4]): Dose-dependent effect
Activity (A-375 [7]): Active

Cc1cc(O)c2c(c1)[C@](O)(C1O[C@H](CO)[C@@H](O)[C@H](O)[C@H]1O)c1ccc(-c3c(C)cc(O)c4c3C(=O)c3cccc(O)c3C4=O)c(O)c1C2=O (atropisomer P) [listing 2 of 2 here]
IC50 (A-375 [4]; a-375): 23.2 µM
Activity (A-375 [5]): 12.2%
